In ChEMBL document CHEMBL1126706, “Structure-activity relationship of N-[2-(dimethylamino)-6-[3-(5-methyl-4-phenyl-1H-imidazol-1-yl)propoxy] phenyl]-N'-pentylurea and analogues. Novel potent inhibitors of acyl-CoA:cholesterol O-acyltransferase with antiatherosclerotic activity” (J Med Chem, 1993):

Key:
[1] = target: T1, Acyl-CoA:cholesterol acyltransferase (Oryctolagus cuniculus, UniProt Q95214); test: Tested for inhibition against acyl coenzyme A:cholesterol acyltransferase from rabbit aorta homogenate.; assay type: tissue-based
T1 sequence (Q95214 whole entry): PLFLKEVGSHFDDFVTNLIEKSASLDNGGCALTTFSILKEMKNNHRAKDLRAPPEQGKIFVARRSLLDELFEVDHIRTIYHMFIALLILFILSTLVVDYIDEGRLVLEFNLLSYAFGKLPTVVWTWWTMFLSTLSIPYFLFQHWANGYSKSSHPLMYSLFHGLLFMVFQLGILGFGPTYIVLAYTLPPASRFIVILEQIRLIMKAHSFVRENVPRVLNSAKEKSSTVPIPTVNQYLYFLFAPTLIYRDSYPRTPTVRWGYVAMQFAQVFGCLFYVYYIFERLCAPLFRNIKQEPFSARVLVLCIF

[2] = target: O-acyltransferase (Oryctolagus cuniculus, UniProt G1SFD9); test: Tested for inhibition against acyl coenzyme A:cholesterol acyltransferase from rabbit intestine microsomes.
Procedure, shortened: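 Intestinal mucosa microsomes from NZW rabbit (10000g then 105000g pellet, buffered sucrose pH 7.4). Endogenous cholesterol plus 40 μM [1-14C]oleoyl-CoA in K2HPO4 buffer pH 7.4 with 2.4 mg/mL BSA; compound preincubated 3 min at 37 °C, enzyme (8 mg protein/mL) added, 2 min reaction, chloroform/methanol 2:1 stop. IC50 from triplicate tubes per concentration.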

[3] = test system: Rattus norvegicus; test: Tested for cholesterol lowering activity in rats after a dose of 10 mg/kg once a day for 5 days; assay type: functional
Procedure, shortened: (§1)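 Male Sprague-Dawley rats, 5 weeks old, fed chow with 1% cholesterol and 0.5% cholic acid while given drug orally once daily as a suspension in 2% Sefuzol. Starved 5 h after last dose, bled from abdominal aorta under ether; serum total cholesterol measured enzymatically. Result as percent of control (n ≥ 4).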

[4] = test system: Rattus norvegicus; test: Tested for cholesterol lowering activity in rats after a dose of 50 mg/kg once a day for 2 days; assay type: functional; procedure, shortened: as §1
[5] = test system: Rattus norvegicus; test: Tested for cholesterol lowering activity in rats after a dose of 30 mg/kg once a day for 5 days; assay type: functional; conditions: dose 10 mg/kg; in the assay text read “10 mg/kg” for “30 mg/kg”; procedure, shortened: as §1
[6] = test system: Oryctolagus cuniculus; test: Tested for the plasma total cholesterol level in rabbit after administration of 0.2% (w/w) of drug for first 4 days; assay type: functional, organism-based
Procedure, shortened: (§2)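 Male NZW rabbits (2.5-3.0 kg) were fed chow with 0.5% cholesterol and 0.5% olive oil, 100 g/day, for 8 weeks, then randomized by plasma cholesterol. Drug was mixed into the diet for 4 weeks, either 0.2% (w/w) for 4 days then 0.1%, or 0.1% throughout. Plasma total cholesterol was measured enzymatically in EDTA ear-vein blood. Mean ± SEM; Student's t test vs control.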

[7] = species: Oryctolagus cuniculus; test: Tested for the atheromatous lesion development in rabbit; assay type: functional
Procedure, shortened: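 Male NZW rabbits (2.5-3.0 kg) fed 100 g/day chow with 0.5% cholesterol and 0.5% olive oil for 8 weeks, randomized by plasma cholesterol, then 4 weeks with drug mixed in diet (0.2% then 0.1% w/w, or 0.1% w/w). Thoracic aorta halved: one half formalin-fixed, Sudan IV-stained, stained area measured by image analysis; other half cholesterol content by TLC-FID. Mean ± SEM, 7-12 per group, Student's t test.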

[8] = species: Rattus norvegicus; test: Tested for hypocholesterolemic activity required to decrease serum total cholesterol; assay type: functional
Procedure, shortened: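 Male Sprague-Dawley rats (5 weeks) on 1% cholesterol/0.5% cholic acid chow; drug in 2% Sefuzol given orally once daily for 5 days. Serum total cholesterol measured enzymatically after 5 h fast. ED30 (mg/kg dose lowering serum cholesterol to 30% of control) read from dose-response curve of at least 3 doses, n = 4 or 5.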

[9] = test system: Oryctolagus cuniculus; test: Tested for the plasma total cholesterol level in rabbit after administration of 0.1% (w/w) of drug for first 4 days; assay type: functional, organism-based; procedure, shortened: as §2

O-acyltransferase, sequence (G1SFD9 1-524): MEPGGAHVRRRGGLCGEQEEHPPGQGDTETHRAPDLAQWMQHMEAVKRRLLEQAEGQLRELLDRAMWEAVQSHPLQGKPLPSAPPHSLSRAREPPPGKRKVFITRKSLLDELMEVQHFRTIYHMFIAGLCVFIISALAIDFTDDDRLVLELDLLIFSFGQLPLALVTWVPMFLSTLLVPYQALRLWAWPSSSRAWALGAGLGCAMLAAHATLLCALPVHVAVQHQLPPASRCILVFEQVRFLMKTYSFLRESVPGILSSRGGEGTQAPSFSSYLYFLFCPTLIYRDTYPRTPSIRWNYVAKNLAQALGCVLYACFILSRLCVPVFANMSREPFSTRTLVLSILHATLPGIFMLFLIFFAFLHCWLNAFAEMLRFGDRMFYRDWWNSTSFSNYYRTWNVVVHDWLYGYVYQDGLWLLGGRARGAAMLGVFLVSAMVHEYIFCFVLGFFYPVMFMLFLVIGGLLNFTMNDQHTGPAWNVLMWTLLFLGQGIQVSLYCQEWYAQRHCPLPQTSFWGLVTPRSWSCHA

Compound | IC50 [1] | IC50 [2] | Cholesterol reduction [3] | other results
CCCCCNC(=O)Nc1c(OCCCn2cnc(-c3ccc(CCCC)cc3)c2)cccc1N(C)C | 0.43 µM | 0.054 µM | -46% | –
CCCCCNC(=O)Nc1c(OCCCN2CCC(c3ccccc3)CC2)cccc1N(C)C | 0.47 µM | 0.34 µM | -27% | –
CCCCCNC(=O)Nc1c(OCCCNCCc2ccccc2)cccc1N(C)C | 3.44 µM | 0.96 µM | -18% | –
CCCCCNC(=O)Nc1c(OCCCCn2cnc(-c3ccccc3)c2)cccc1N(C)C | 0.78 µM | 0.16 µM | – | –
CCCCCNC(=O)N(C)c1c(OCCCn2cnc(-c3ccccc3)c2)cccc1N(C)C | 0.4 µM | 0.93 µM | – | –
CCCCCCNc1c(OCCCn2cnc(-c3ccccc3)c2)cccc1N(C)C | 3.3 µM | 11 µM | – | –
CCCCCNC(=O)Nc1c(OCCCn2cnc3ccccc32)cccc1N(C)C | 0.62 µM | 0.18 µM | -12% | –
CCCCCNC(=O)Nc1c(OCCCn2cnc(-c3ccccc3)c2C)ncnc1N(C)C | 11 µM | 5.5 µM | – | –
CCCCCNC(=O)Nc1ccc(OCCCn2cnc(-c3ccccc3)c2C)cc1N(C)C | 1.5 µM | 2.4 µM | – | –
CCCCCNC(=O)Nc1c(OCCCN2CCN(c3ccccc3)CC2)cccc1N(C)C | 0.18 µM | – | -44% | –
CCCCCNC(=O)Nc1c(OCCCn2nnc(-c3ccccc3)n2)cccc1N(C)C | 0.23 µM | 0.023 µM | -48% | –
CCCCCNC(=O)Nc1cc(OCCCn2cnc(-c3ccccc3)c2C)ccc1N(C)C | 0.41 µM | 0.41 µM | – | –
CCCCCNC(=O)Nc1cccc(OCCCn2cnc(-c3ccccc3)c2C)c1N(C)C | 3.2 µM | 5.8 µM | – | –
CCNC(=O)Nc1c(OCCCn2cnc(-c3ccccc3)c2)cccc1N(C)C | > 10 µM | 0.87 µM | – | Cholesterol reduction [4]: 2%
CN(C)c1cccc(OCCCn2cnc(-c3ccccc3)c2)c1NC(=O)NC1CCCC1 | 3.53 µM | 0.24 µM | – | Cholesterol reduction [4]: -24%
CCCCCNC(=O)Nc1c(OCCCn2ccnc2-c2ccccc2)cccc1N(C)C | 0.48 µM | 0.38 µM | – | Cholesterol reduction [5]: -12%
CCCCCCNC(=O)Nc1c(OCCCn2cnc(-c3ccccc3)c2)cccc1N(C)C | 0.05 µM | 0.06 µM | – | Plasma total cholesterol [6]: 924 mg/dL; Surface involvement [7]: 30.6%; ED30 [8]: 1.3 mg/kg; Cholesterol reduction [4]: -57%
CCCCCC(=O)Nc1c(OCCCn2cnc(-c3ccccc3)c2)cccc1N(C)C | 0.1 µM | 0.2 µM | – | Cholesterol reduction [4]: 3%
CCCCCNC(=O)Nc1c(OCCCn2cnc(-c3ccc(OC)cc3)c2)c(Br)cc(Br)c1N(C)C | 1.3 µM | 2.4 µM | – | –

Compound | IC50 [1] | IC50 [2] | Cholesterol reduction [3] | other results
CCCCCNC(=O)Nc1c(OCCCn2cnc(-c3cccc4ccccc34)c2)cccc1N(C)C | 1.55 µM | 0.065 µM | -30% | –
CCCCCNC(=O)Nc1c(NCCCn2cnc(-c3ccccc3)c2C)cccc1N(C)C | 2.2 µM | 0.47 µM | – | –
CCCCCNC(=O)Nc1c(OCCCn2cc(-c3ccc(OC)cc3)nc2C)cccc1N(C)C | 0.73 µM | 0.16 µM | -15% | –
CCCCCNC(=O)Nc1c(OCCCn2ncc(-c3ccccc3)n2)cccc1N(C)C | 0.18 µM | 0.032 µM | -32% | –
CCCCCNC(=O)Nc1c(OCCCn2cnc(C)c2-c2ccccc2)cccc1N(C)C | 0.21 µM | 0.085 µM | -46% | –
CCCCCNC(=O)Nc1c(OCCCn2cnc(-c3ccccc3)c2C)cccc1N(C)C | 0.11 µM | – | -49% | Plasma total cholesterol [9]: 800 mg/dL; Surface involvement [7]: 21%; ED30 [8]: 4.5 mg/kg
CCCCCN(C)C(=O)Nc1c(OCCCn2cnc(-c3ccccc3)c2)cccc1N(C)C | 0.28 µM | 0.55 µM | – | –
CN(C)c1cccc(OCCCn2cnc(-c3ccccc3)c2)c1NC(=O)NC(C)(C)C | 0.99 µM | 0.13 µM | – | Cholesterol reduction [4]: -12%
CCCNC(=O)Nc1c(OCCCn2cnc(-c3ccccc3)c2)cccc1N(C)C | 7.23 µM | 0.66 µM | – | –
CCCCCNC(=O)Nc1c(N(C)C)ccc(C)c1OCCCn1cnc(-c2ccccc2)c1 | 0.25 µM | 0.41 µM | – | –
CCCCCNC(=O)Nc1c(OCCn2cnc(-c3ccccc3)c2)cccc1N(C)C | 1.4 µM | 0.17 µM | – | –
CCCCCNC(=O)Nc1c(OCCCn2cnc(-c3ccc(OC)cc3)c2)cccc1N(C)C | 1.33 µM | 0.059 µM | -36% | –
CCCCCNC(=O)Nc1c(SCCCn2cnc(-c3ccccc3)c2C)cccc1N(C)C | 0.058 µM | 0.056 µM | – | –
CCCCNC(=O)Nc1c(OCCCn2cnc(-c3ccccc3)c2)cccc1N(C)C | 0.81 µM | 0.14 µM | – | Plasma total cholesterol [6]: 1190 mg/dL; Surface involvement [7]: 23.5%; ED30 [8]: 75 mg/kg; Cholesterol reduction [4]: -37%
CCCCCNC(=O)Nc1c(OCCCn2nc3ccccc3n2)cccc1N(C)C | 0.29 µM | 0.77 µM | -3.4% | –
CCCCCNC(=O)Nc1c(OCCCn2cnc(-c3ccccc3)c2)cccc1N(C)C | 0.16 µM | 0.031 µM | – | Plasma total cholesterol [6]: 830 mg/dL; Surface involvement [7]: 22.8%; ED30 [8]: 14 mg/kg; Cholesterol reduction [4]: -51%
CN(C)c1cccc(OCCCn2cnc(-c3ccccc3)c2)c1NC(=O)NC1CCCCC1 | 1.07 µM | 0.073 µM | – | Cholesterol reduction [4]: -42%
CCCCCNC(=O)Nc1c(CCCCn2cnc(-c3ccccc3)c2C)cccc1N(C)C | 0.14 µM | 0.17 µM | -37% | –
